CendR NRP1 mod – alters CendR peptide binding to human NRP-1; O14786; FAM-RPARPAR peptide binding to NRP-1, fluorescence polarization; inhibition, % at 25 µM; hit rate 0.85% among 360,000;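 active = inhibition or corrected inhibition above about 18%, plus a signal ratio from 0.5 to 1.5, limit read from the data, passing the limit was not always enough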
Exocytosis inh – lytic granule exocytosis inhibition | inhibition, % at 10 µM | hit rate 0.66% among 360,000 | TALL-104 LAMP-1 surface exposure, flow cytometry; cells stimulated with thapsigargin and PMA;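 active = inhibition above about 55%, limit read from the data; inconclusive = no clear call, values can overlap the other calls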
ATG4B inhibitor – blocks human ATG4B protease cleavage of LC3 substrate | ATG4B cleavage of LC3-PLA2, NBD-HPC fluorescence, 1 h | hit rate 0.51% among 340,000 | inhibition, % at 8.33 µM | Q9Y4P1 | AID 504462; in the data active = inhibition above about 40%
ABCB6 inh MLPCN – blocks the human ABCB6 transporter; fluorescence ratio to DMSO, % at 10 µM; AID 602162; K562-ABCB6 porphyrin accumulation, flow cytometry, 1 h; hits give low values; Q9NP58; hit rate 0.19% among 360,000;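 active = fluorescence ratio to DMSO below 75%, the collection mean minus 3 SD; inconclusive = too few cells collected in the well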;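 also: signal is porphyrin accumulated inside mitochondria; 100% equals median channel fluorescence of DMSO control wells; lower ratio means ABCB6 inhibition with less porphyrin fluorescence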
Target sequence (Q9NP58 whole entry, looked up): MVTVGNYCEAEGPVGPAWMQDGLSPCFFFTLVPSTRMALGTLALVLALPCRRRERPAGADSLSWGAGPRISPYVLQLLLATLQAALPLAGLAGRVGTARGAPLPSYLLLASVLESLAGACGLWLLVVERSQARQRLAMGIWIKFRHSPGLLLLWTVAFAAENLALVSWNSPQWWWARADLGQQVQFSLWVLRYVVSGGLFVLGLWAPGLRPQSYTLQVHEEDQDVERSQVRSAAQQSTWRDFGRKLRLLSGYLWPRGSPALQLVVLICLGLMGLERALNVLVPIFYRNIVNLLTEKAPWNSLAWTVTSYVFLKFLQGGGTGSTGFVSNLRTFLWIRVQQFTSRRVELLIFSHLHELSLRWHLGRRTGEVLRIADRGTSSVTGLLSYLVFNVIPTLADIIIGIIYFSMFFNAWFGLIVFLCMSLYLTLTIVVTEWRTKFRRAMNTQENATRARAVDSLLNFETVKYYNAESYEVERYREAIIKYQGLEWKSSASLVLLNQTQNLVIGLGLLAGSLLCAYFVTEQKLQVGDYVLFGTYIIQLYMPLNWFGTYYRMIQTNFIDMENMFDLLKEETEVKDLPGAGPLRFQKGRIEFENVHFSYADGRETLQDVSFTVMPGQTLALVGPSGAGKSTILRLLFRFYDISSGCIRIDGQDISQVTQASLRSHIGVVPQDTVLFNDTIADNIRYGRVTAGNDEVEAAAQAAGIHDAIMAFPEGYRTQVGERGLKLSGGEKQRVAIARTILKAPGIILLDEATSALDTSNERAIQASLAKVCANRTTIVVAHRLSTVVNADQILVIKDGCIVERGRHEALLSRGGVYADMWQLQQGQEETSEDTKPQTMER
Myeloid diff 2 – compounds promoting myeloid differentiation; hit rate 1% among 360,000; calls only at 10 µM; AID 624256; ER-HoxA9 myeloid progenitors, lysozyme-GFP differentiation, flow cytometry;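 active = normalized GFP-positive differentiation at or above the plate's own cutoff, the solvent-only control mean plus 3 SD; inconclusive = no clear call, values can overlap the other calls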;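 also: cells exposed to compound for four days before flow analysis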
Arrestin-AP2 inh – inhibitors of human beta-arrestin and AP2 interaction; FITC-arrestin peptide / GST-AP2 beads, flow cytometry; AP2 beta2 appendage carries R879A mutation; inhibition, % at 10 µM; hit rate 0.31% among 340,000;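 active = inhibition above a set limit, near 3 SD of compounds lacking own fluorescence, cut at about 54% in these data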;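 also: plate controls were DMSO wells for no effect and 5 µM unlabelled arrestin peptide for full effect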
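Assay system: GST-AP2 R879A bound to glutathione beads, E. coli-expressed; Medium: PBS with 0.05% Tween 20 and 0.1% BSA; Also added: fluorescein-tagged arrestin peptide at 50 nM final; Timing: 12 min plus 1 h, RT; Measured by: flow cytometry, FL1 (488/535 nm); Evaluation: percent drop in bead-associated FITC signal.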
* hit, by the source's call; i = inactive; ? = inconclusive; . = no result given; + = active, no number; ! = not confirmed by another sample. A selection: hits, their analogues and other compounds. The true share with any hit is near 3.3%.

SMILES	CendR NRP1 mod	Exocytosis inh	ATG4B inhibitor	ABCB6 inh MLPCN	Myeloid diff 2	Arrestin-AP2 inh
O=C1CCN(Cc2ccccc2)S(=O)(=O)c2ccccc21	24*	10	-1	97	i	5
Cc1nn(-c2ccccc2)c(Cl)c1/C=N/Nc1nc2ccccc2n1C	17	90*	4	101	i	-21
COC(=O)c1cccc(NC(=O)c2cccc(OC)c2)c1	23*	1	1	88	i	-1
CC1CC(C)CN(C(=O)COC(=O)c2cccc(S(=O)(=O)N(C)c3ccccc3)c2)C1 (stereo unspecified)	-1	4	-10	96	i	-3
COc1cc(O)cc2cc3c(c(O)c12)C(=O)CC(C)(O)O3 (stereo unspecified)	38*	6	-7	101	i	12
CN1CCN(C(=O)/C=C\c2ccc(Cl)cc2)CC1	-12	-4	-1	103	i	-9
CCc1ccc(/C=N/NC(=O)c2cc(-c3cccc([N+](=O)[O-])c3)n[nH]2)cc1	11	76*	-6	103	i	2
O=C(CSc1nc2c(c(=O)n1-c1ccc(Br)cc1)SCC2)Nc1nccs1	-8	-3	57*	91	i	4
CCN1CCN(c2cc(C)c3cc(NC(=S)N4CCN(c5ccccc5)CC4)ccc3n2)CC1	-4	56*	-1	96	?	-10
O=C1C=C(NCc2ccco2)C2(CCCCC2)O1	23*	-1	-8	101	i	-4
O=C(Nc1ccc([N+](=O)[O-])cc1)c1ccccc1F	4	1	3	99	i	2
Nc1ccn([C@@H]2O[C@H](C(=O)NCc3ccc4c(c3)OCO4)[C@@H](O)[C@H]2O)c(=O)n1	26*	-2	.	104	i	.
O=C(C1CCC(=O)N(C2CCCC2)C1)N1CCC(Oc2cccc(F)c2)CC1 (stereo unspecified)	-2	2	17	99	+	30
Cn1cc(CNC(=O)/C=C/c2ccc(Cl)cc2)cn1	13	4	6	100	i	-7
Cc1nn(C)c(C)c1/C=C/C(=O)c1ccc(Cl)cc1Cl	8	-3	-10	93	i	36
Cc1ccccc1-c1cnc(C(O)c2ccc(F)c(F)c2)[nH]1 (stereo unspecified)	23*	4	.	100	i	.
Cc1cc(C)cc(OCCCn2ccnc2)c1	27*	-14	-3	90	i	7
O=C(c1ccc(Cl)cc1)N1CCN(S(=O)(=O)/C=C/c2ccccc2)CC1	-8	0	2	98	i	2
COc1ccc(/C=N/NC(=O)c2cc(C34CC5CC(CC(C5)C3)C4)[nH]n2)cc1OC	22*	-3	-20	106	i	8
COc1ccc(C(=O)C(C)Sc2nnc(C3CC3)n2C2CC2)cc1 (stereo unspecified)	2	44	-56	101	i	40
COc1ccc(C(C)NCCC(c2ccc(OC(C)C)cc2)c2ccccc2OC)cc1 (stereo unspecified)	-4	-5	-1	109	+	10
CCN1CCN(c2cc(C)c3cc(NC(=S)N4CCOCC4)ccc3n2)CC1	0	2	5	96	i	22
Cc1noc(C)c1S(=O)(=O)N(C)C[C@H]1OCCCC[C@@H](C)Oc2ccc(NS(=O)(=O)c3cn(C)cn3)cc2C(=O)N([C@H](C)CO)C[C@@H]1C	26*	2	.	104	i	.
CCOC(=O)c1c(NC(=O)CSc2nnc(CNc3ccc(F)cc3)o2)sc(C(C)=O)c1C	-2	-1	-19	90	i	3
CN(CC(=O)Nc1ccc(F)cc1)C(=O)c1ccc(OCc2cn3ccccc3n2)cc1	27*	13	-5	103	i	13
SMILES	CendR NRP1 mod	Exocytosis inh	ATG4B inhibitor	ABCB6 inh MLPCN	Myeloid diff 2	Arrestin-AP2 inh
COCCNc1nnc(Cc2ccccc2)c(=O)[nH]1	5	-10	6	254	+	19
CS(=O)(=O)Nc1ccc(C(=O)CC(=O)Nc2ccc([N+](=O)[O-])cc2)cc1	-9	-5	4	105	i	10
COCCCNC(=O)c1ccc2c(=O)n(Cc3ccc4c(c3)OCO4)c(=S)[nH]c2c1	-15	-2	-13	108	i	-5
C[C@]12CCC(=O)CC1=CCC1C3CC=C(C#N)[C@@]3(C)CC[C@@]12O (stereo partly specified)	5	7	-4	184	+	2
COC(=O)c1c(NC(=O)CN2C(=O)C(=O)N(C(C)C)C2=O)sc(C)c1C	-2	-3	-34	95	i	20
CCC(=O)OCCNc1cc(Sc2nc3ccccc3s2)c2nonc2c1[N+](=O)[O-]	4	103*	3	98	?	18
Cc1ccc(CN2CCNC(=O)C2CC(=O)N(C)C2CCCCC2)cc1 (stereo unspecified)	13	1	0	102	i	-21
O=C(Nn1cnnc1)c1cc2c(s1)CCCC2	14	3	13	106	i	5
CC(C)CCOP(=O)(c1ccc(N(C)C)cc1)C(Nc1ccccc1)c1ccc(N(C)C)cc1 (stereo unspecified)	-6	0	-15	91	i	23
CNC(=S)Nc1cc2oc3ccccc3c2cc1OC	-12	3	-12	98	i	-1
CCN1C(=O)/C(=C/N2CCc3ccccc32)SC1=S	-24	-1	-4	100	i	70*
COc1ccc(/C=N\NS(=O)(=O)c2ccc(Cl)cc2)cc1COc1ccccc1[N+](=O)[O-]	24*	3	-18	96	i	4
Cc1ccc2c(CN3CCCc4ccccc43)cc(=O)oc2c1C	-108	2	-3	357	+	-2
Cc1noc(C)c1S(=O)(=O)Nc1ccc2c(c1)C(=O)N([C@H](C)CO)C[C@H](C)[C@@H](CN(C)S(=O)(=O)c1ccc(F)cc1)O2	2	0	-21	94	i	-2
Cc1cccc(NC(=O)CSc2nnc(-c3ccc(S(=O)(=O)N4CCCC4)cc3)o2)c1	-15	0	-3	101	i	3
Cc1ccc(NC(=O)CCS(=O)(=O)c2cccc3nonc23)c(Cl)c1	-21	5	0	101	i	-7
CCCNC(=O)c1ccccc1NC(=O)c1ccccc1N(C)S(=O)(=O)c1ccc(C)cc1	1	-3	-10	111	+	3
Cc1ccc2ncc(S(=O)(=O)c3ccccc3)c(N3CCCCC3C)c2c1 (stereo unspecified)	-11	0	11	99	+	7
COc1ccc(NC(=O)Cn2nnc(C(=O)Nc3ccc(F)c(Cl)c3)c2N)cc1	3	-2	6	104	i	-5
COc1ccc(C2=CC(=O)C[C@H](c3ccc(Cl)cc3)C2)cc1	2	-4	7	101	i	-2
CCN(CC)C(=S)SCC(=O)Nc1ncc2c(n1)CC(C)(C)CC2=O	1	12	6	100	i	4

Compound activity deposited in PubChem BioAssay by several laboratories.
